Experimental data taken from ChEMBL document CHEMBL1154951, “Discovery of potent and bioavailable GSK-3beta inhibitors” (Bioorg Med Chem Lett, 2010).
Values after ≈ are worked out from the molar mass of the structure shown. Active and inactive are the calls of the source. The calls are words filed in the database; no cut-off is given here.

Columns and labels:
[1] = molecular target: Glycogen synthase kinase-3 beta (Homo sapiens, UniProt P49841); assay: Inhibition of human recombinant GSK3-beta assessed as [gamma33]ATP transfer to biotinylated CREB-peptide substrate after 1 hr by scintillation counting
Chain of Glycogen synthase kinase-3 beta (P49841 whole entry): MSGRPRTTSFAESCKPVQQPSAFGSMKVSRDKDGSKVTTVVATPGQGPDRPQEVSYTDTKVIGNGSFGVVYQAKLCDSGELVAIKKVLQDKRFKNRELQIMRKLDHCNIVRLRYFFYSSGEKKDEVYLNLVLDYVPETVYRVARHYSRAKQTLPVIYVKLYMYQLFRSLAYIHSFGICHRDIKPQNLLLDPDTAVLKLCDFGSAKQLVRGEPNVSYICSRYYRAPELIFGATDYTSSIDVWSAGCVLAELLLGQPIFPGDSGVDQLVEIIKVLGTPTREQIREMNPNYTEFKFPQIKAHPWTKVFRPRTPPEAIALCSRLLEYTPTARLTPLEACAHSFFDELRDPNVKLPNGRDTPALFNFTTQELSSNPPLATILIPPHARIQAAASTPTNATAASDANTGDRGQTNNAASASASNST

[2] = molecular target: Protein kinase C alpha type (Homo sapiens, UniProt P17252); assay: Inhibition of PKCalpha
Mus musculus [3] = assay: AUC in mouse at 10 mg/kg, ip; type: ADME, organism-based, Plasma; design: dose 10 mg/kg, route intraperitoneal; settings: in vivo, BLD = below limit of detection
Mus musculus [4] = assay: Cmax in mouse at 10 mg/kg, ip; type: ADME, organism-based; design: dose 10 mg/kg, route intraperitoneal; settings: in vivo, BLD = below limit of detection
[5] = Aqueous solubility at pH 6.6; type: physicochemical
[6] = molecular target: Dual specificity protein kinase CLK3 (Homo sapiens, UniProt P49761); assay: Inhibition of CLK3
Method in brief: (§1)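 Affinity measured as a binding constant (Kd) in a quantitative competition binding assay, not as a catalytic activity read-out. An 11-point concentration curve was run for each kinase. Kd values are given in µM. Each value is also expressed as a ratio over the Kd for GSK3b.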

[7] = molecular target: Glycogen synthase kinase-3 alpha (Homo sapiens, UniProt P49840); assay: Inhibition of GSK3alpha; method in brief: as §1
[8] = molecular target: Cyclin-dependent kinase 19 (Homo sapiens, UniProt Q9BWU1); assay: Inhibition of CDK11; method in brief: as §1
Chain of Cyclin-dependent kinase 19 (Q9BWU1 whole entry): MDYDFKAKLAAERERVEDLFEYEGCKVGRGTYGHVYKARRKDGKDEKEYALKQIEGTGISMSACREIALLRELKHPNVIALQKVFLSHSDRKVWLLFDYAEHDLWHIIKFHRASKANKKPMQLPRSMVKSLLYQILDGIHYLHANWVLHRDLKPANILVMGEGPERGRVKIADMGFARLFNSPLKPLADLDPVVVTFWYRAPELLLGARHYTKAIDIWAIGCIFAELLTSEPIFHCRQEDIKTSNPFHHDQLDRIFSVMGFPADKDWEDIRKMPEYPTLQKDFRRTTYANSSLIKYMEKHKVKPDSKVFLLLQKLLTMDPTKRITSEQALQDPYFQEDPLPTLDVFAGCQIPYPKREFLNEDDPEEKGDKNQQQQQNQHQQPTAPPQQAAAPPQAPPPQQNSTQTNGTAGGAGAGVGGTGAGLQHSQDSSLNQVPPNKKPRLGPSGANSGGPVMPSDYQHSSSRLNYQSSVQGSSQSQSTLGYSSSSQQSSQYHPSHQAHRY

[9] = molecular target: Dual specificity protein kinase CLK2 (Homo sapiens, UniProt P49760); assay: Inhibition of CLK2; method in brief: as §1
[10] = molecular target: Dual specificity protein kinase CLK1 (Homo sapiens, UniProt P49759); assay: Inhibition of CLK1; method in brief: as §1
Aurora kinase B = Aurora kinase B (Homo sapiens, UniProt Q96GD4); assay: Inhibition of AURKB; method in brief: as §1
Aurora kinase C = Aurora kinase C (Homo sapiens, UniProt Q9UQB9); assay: Inhibition of AURKC; method in brief: as §1
[11] = molecular target: Mitogen-activated protein kinase 6 (Homo sapiens, UniProt Q16659); assay: Inhibition of ERK3; method in brief: as §1
[12] = molecular target: Mitogen-activated protein kinase 7 (Homo sapiens, UniProt Q13164); assay: Inhibition of ERK5; method in brief: as §1
[13] = molecular target: Dual specificity tyrosine-phosphorylation-regulated kinase 1B (Homo sapiens, UniProt Q9Y463); assay: Inhibition of DYRK1B
Method in brief: (§2)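 Competition binding assay giving binding constant (Kd) from an 11-point quantitative affinity curve against each kinase in a selectivity panel; values reported in µM and as ratio over GSK3b.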

[14] = molecular target: Dual specificity protein kinase CLK4 (Homo sapiens, UniProt Q9HAZ1); assay: Inhibition of CLK4; method in brief: as §1
[15] = molecular target: Interferon-induced, double-stranded RNA-activated protein kinase (Homo sapiens, UniProt P19525); assay: Inhibition of PRKR; method in brief: as §2
[16] = molecular target: Dual specificity protein kinase TTK (Homo sapiens, UniProt P33981); assay: Inhibition of TTK; method in brief: as §1
[17] = molecular target: Cyclin-dependent kinase 18 (Homo sapiens, UniProt Q07002); assay: Inhibition of PCTK3; method in brief: as §1
Chain of Cyclin-dependent kinase 18 (Q07002 whole entry): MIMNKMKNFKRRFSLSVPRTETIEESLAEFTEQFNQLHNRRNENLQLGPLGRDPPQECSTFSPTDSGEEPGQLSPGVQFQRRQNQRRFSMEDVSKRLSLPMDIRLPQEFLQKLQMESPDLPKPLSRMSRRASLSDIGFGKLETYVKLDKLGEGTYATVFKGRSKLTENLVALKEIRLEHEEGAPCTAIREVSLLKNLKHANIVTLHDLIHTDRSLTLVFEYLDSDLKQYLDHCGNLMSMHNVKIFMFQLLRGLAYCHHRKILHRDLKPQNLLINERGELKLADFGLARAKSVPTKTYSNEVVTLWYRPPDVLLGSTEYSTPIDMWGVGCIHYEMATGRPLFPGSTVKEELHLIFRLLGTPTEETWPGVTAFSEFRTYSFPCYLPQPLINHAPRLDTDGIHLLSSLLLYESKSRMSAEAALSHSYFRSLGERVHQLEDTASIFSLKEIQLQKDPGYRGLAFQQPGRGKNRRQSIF

[18] = molecular target: Mitogen-activated protein kinase 1 (Homo sapiens, UniProt P28482); assay: Inhibition of ERK2; method in brief: as §1
Chain of Mitogen-activated protein kinase 1 (P28482 whole entry): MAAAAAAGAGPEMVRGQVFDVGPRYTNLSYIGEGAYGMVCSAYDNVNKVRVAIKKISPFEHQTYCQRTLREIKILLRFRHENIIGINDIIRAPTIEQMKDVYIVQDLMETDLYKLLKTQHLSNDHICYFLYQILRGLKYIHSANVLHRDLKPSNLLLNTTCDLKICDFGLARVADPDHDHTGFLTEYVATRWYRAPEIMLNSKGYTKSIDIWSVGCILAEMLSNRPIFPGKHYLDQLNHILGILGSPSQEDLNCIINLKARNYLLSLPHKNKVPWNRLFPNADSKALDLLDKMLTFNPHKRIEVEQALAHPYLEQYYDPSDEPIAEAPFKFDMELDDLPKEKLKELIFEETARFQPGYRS

[19] = molecular target: Mitogen-activated protein kinase 15 (Homo sapiens, UniProt Q8TD08); assay: Inhibition of ERK8; method in brief: as §1
Chain of Mitogen-activated protein kinase 15 (Q8TD08 whole entry): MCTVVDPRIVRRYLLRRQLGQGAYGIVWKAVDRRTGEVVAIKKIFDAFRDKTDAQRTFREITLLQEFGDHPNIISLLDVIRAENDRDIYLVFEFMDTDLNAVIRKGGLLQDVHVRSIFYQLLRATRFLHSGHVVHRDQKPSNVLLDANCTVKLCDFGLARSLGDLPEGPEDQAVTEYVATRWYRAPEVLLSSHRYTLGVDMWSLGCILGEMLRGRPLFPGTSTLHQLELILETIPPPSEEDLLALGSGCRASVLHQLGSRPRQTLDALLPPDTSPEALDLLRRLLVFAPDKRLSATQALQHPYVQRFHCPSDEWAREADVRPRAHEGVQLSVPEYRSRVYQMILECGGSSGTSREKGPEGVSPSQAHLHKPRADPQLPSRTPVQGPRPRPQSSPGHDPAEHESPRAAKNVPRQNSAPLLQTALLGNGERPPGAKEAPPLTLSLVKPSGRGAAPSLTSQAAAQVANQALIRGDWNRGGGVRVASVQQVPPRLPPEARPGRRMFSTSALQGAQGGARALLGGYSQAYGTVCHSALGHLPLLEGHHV

[20] = molecular target: Cyclin-dependent kinase 3 (Homo sapiens, UniProt Q00526); assay: Inhibition of CDK3; method in brief: as §2
[21] = molecular target: Cyclin-dependent kinase 8 (Homo sapiens, UniProt P49336); assay: Inhibition of CDK8; method in brief: as §1
[22] = molecular target: Cyclin-dependent kinase 7 (Homo sapiens, UniProt P50613); assay: Inhibition of CDK7; method in brief: as §1
[23] = molecular target: Cyclin-dependent kinase 5 (Homo sapiens, UniProt Q00535); assay: Inhibition of CDK5; method in brief: as §1
Rattus norvegicus [24] = assay: Antiosteoporosis activity in ovariectomized rat assessed as increase in bone mineral density in L5 vertebra at 30 mg/kg, po QD for 3 weeks by bone densitometer relative to control; type: functional, organism-based; design: dose 30 mg/kg
[25] = molecular target: Serine/threonine-protein kinase PLK3 (Homo sapiens, UniProt Q9H4B4); assay: Inhibition of PLK3; method in brief: as §1
[26] = molecular target: Cyclin-dependent kinase 9 (Homo sapiens, UniProt P50750); assay: Inhibition of CDK9; method in brief: as §2
Chain of Cyclin-dependent kinase 9 (P50750 whole entry): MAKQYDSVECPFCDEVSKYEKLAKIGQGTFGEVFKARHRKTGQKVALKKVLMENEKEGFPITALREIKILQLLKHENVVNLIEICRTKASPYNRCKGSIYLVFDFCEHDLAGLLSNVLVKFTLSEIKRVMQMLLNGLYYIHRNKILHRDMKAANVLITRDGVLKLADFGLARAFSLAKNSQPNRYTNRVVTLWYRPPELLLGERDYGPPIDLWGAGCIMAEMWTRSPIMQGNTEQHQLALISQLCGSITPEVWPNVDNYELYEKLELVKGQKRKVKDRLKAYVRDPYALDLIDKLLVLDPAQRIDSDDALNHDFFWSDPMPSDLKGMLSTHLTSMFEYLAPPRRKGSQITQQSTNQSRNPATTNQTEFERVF

Rattus norvegicus [27] = assay: Antiosteoporosis activity in ovariectomized rat assessed as increase in bone mineral density in whole femur at 30 mg/kg, po QD for 3 weeks by bone densitometer relative to control; type: functional, organism-based; design: dose 30 mg/kg
Aurora kinase A = Aurora kinase A (Homo sapiens, UniProt O14965); assay: Inhibition of AURKA; method in brief: as §2
[28] = molecular target: Cyclin-dependent kinase 17 (Homo sapiens, UniProt Q00537); assay: Inhibition of PCTK2; method in brief: as §1
Chain of Cyclin-dependent kinase 17 (Q00537 whole entry): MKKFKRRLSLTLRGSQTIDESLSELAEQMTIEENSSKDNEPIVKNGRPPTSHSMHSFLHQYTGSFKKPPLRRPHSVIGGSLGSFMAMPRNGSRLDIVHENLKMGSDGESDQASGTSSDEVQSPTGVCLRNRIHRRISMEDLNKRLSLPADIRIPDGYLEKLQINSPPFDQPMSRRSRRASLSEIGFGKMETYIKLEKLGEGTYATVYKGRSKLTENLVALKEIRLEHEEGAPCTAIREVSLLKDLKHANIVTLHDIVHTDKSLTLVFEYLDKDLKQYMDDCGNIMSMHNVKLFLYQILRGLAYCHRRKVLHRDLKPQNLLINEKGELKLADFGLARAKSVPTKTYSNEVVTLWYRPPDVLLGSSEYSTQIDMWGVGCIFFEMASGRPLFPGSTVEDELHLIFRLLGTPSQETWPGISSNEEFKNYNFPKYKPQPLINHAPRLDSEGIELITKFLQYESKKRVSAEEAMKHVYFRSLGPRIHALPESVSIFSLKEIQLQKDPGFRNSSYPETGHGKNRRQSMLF

[29] = molecular target: Mitogen-activated protein kinase 3 (Homo sapiens, UniProt P27361); assay: Inhibition of ERK1; method in brief: as §1
Chain of Mitogen-activated protein kinase 3 (P27361 whole entry): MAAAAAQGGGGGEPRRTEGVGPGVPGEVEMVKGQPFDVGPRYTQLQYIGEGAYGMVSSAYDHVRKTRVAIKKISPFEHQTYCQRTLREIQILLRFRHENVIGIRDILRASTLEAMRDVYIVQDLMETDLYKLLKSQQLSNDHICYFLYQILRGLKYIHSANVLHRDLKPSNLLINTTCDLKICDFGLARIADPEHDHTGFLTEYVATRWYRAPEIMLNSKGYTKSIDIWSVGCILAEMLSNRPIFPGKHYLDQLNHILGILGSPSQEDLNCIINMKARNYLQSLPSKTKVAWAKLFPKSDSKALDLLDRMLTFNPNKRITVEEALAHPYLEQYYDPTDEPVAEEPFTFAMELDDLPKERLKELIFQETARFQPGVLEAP

Rattus norvegicus [30] = assay: Antiosteoporosis activity in ovariectomized rat assessed as increase in bone mineral density in distal femur at 30 mg/kg, po QD for 3 weeks by bone densitometer relative to control; type: functional, organism-based; design: dose 30 mg/kg
[31] = molecular target: Serine/threonine-protein kinase PLK1 (Homo sapiens, UniProt P53350); assay: Inhibition of PLK1; method in brief: as §1
[32] = molecular target: Cyclin-dependent kinase 2 (Homo sapiens, UniProt P24941); assay: Inhibition of CDK2; method in brief: as §1
[33] = molecular target: Mitogen-activated protein kinase 4 (Homo sapiens, UniProt P31152); assay: Inhibition of ERK4; method in brief: as §1
Chain of Mitogen-activated protein kinase 4 (P31152 whole entry): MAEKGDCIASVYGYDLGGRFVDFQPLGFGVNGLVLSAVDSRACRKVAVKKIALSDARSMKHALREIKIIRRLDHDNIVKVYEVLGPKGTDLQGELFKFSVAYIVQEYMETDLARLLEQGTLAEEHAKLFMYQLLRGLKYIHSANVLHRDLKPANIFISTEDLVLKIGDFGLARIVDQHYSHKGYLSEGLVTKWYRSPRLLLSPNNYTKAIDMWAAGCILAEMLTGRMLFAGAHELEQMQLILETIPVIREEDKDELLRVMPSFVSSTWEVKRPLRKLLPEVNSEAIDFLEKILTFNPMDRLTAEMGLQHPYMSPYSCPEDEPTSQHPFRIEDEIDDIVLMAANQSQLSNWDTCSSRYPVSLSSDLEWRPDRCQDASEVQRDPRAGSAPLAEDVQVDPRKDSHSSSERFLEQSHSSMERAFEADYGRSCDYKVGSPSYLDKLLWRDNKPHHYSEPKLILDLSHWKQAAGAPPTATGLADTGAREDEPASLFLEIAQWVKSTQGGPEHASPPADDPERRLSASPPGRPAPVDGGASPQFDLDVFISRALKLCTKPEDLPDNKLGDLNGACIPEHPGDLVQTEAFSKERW

[34] = molecular target: Serine/threonine-protein kinase 16 (Homo sapiens, UniProt O75716); assay: Inhibition of STK16; method in brief: as §1
[35] = molecular target: Serine/threonine-protein kinase PLK4 (Homo sapiens, UniProt O00444); assay: Inhibition of PLK4; method in brief: as §1
Rattus norvegicus [36] = assay: Antiosteoporosis activity in ovariectomized rat assessed as increase in bone mineral density in proximal tibia at 30 mg/kg, po QD for 3 weeks by bone densitometer relative to control; type: functional, organism-based; design: dose 30 mg/kg
Rattus norvegicus [37] = assay: AUC in rat at 25 mg/kg, po; settings: plasma
Rattus norvegicus [38] = assay: Cmax in rat at 25 mg/kg, po; settings: in vivo

Compound: Nc1nc(NCCNc2ncc(-c3ncc[nH]3)c(-c3ccc(Cl)cc3Cl)n2)ccc1[N+](=O)[O-]
- IC50 [1]: 0.56 nM

Compound: Cn1cc(C2=C(N3CCOCC3)C(=O)NC2=O)c2ccccc21
- IC50 [1]: 8200 nM

Compound: COc1cccc(C2=C(c3c(C)n(C)c4ccccc34)C(=O)NC2=O)c1
- IC50 [1]: 220 nM

Compound: COc1cccc(C2=C(c3cn(C)c4cc(C)ccc34)C(=O)NC2=O)c1
- IC50 [1]: 35 nM
- IC50 [2]: 2900 nM

Compound: Cn1cc(C2=C(Oc3ccccc3)C(=O)NC2=O)c2ccccc21
- IC50 [1]: 2800 nM

Compound: Cn1cc(C2=C(N(C(=O)OC(C)(C)C)c3ccccc3)C(=O)NC2=O)c2ccccc21
- IC50 [1]: 3100 nM

Compound: COc1cccc(C2=C(c3cn(C)c4cccc(OC)c34)C(=O)NC2=O)c1
- IC50 [1]: 1300 nM

Compound: COc1cccc(C2=C(c3cn(C)c4cc(F)ccc34)C(=O)NC2=O)c1
- IC50 [1]: 31 nM
- IC50 [2]: 4200 nM

Compound: COc1cccc(C2=C(c3cn(C)c4ccc(Cl)cc34)C(=O)NC2=O)c1
- IC50 [1]: 6.4 nM
- IC50 [2]: 1400 nM

Compound: Cn1cc(C2=C(c3cccc(NCCCO)c3)C(=O)NC2=O)c2ccccc21
- IC50 [1]: 1 nM
- IC50 [2]: 740 nM

Compound: Cn1cc(C2=C(c3ccc(-c4ccccc4)cc3)C(=O)NC2=O)c2ccccc21
- IC50 [1]: 730 nM

Compound: Cn1cc(C2=C(Sc3ccccc3)C(=O)NC2=O)c2ccccc21
- IC50 [1]: 2000 nM

Compound: Cn1cc(C2=C(Nc3ccccc3)C(=O)NC2=O)c2ccccc21
- IC50 [1]: 350 nM

Compound: COc1ccc(C2=C(c3cn(C)c4ccccc34)C(=O)NC2=O)cc1OC
- IC50 [1]: 6.6 nM
- IC50 [2]: 6600 nM

Compound: COc1ccc(OC)c(C2=C(c3cn(C)c4ccccc34)C(=O)NC2=O)c1
- IC50 [1]: 22 nM
- IC50 [2]: 380 nM

Compound: Cn1cc(C2=C(c3cccnc3)C(=O)NC2=O)c2ccccc21
- IC50 [1]: 42 nM
- IC50 [2]: > 30000 nM

Compound: CN(C)c1nc2ccc1CCCN1C=C(C3=C(C(=O)NC3=O)c3cn(c4ccccc34)CCC2)N2C=CC=CC12 (stereo not drawn)
- IC50 [1]: 7 nM

Compound: COc1ccc(C2=C(c3cn(C)c4ccccc34)C(=O)NC2=O)c(OC)c1
- IC50 [1]: 2.4 nM
- IC50 [2]: 5500 nM

Compound: Cn1cc(C2=C(c3c4n(c5ccccc35)CCN(C(N)=S)C4)C(=O)NC2=O)c2ccccc21
- IC50 [1]: 10 nM
- IC50 [2]: 1050 nM

Compound: COc1cccc(C2=C(c3cn(C)c4ccccc34)C(=O)NC2=O)c1
- AUC (Mus musculus [3]): BLD
- Cmax (Mus musculus [4]): BLD
- solubility [5]: < 0.5 µg/mL
- IC50 [1]: 90 nM
- IC50 [2]: 6000 nM

Compound: Cn1cc(C2=C(c3ccccc3Cl)C(=O)NC2=O)c2ccccc21
- IC50 [1]: 3.6 nM
- IC50 [2]: 760 nM

Compound: Cn1cc(C2=C(c3cccs3)C(=O)NC2=O)c2ccccc21
- IC50 [1]: 22 nM
- IC50 [2]: 8900 nM

Compound: Cn1cc(C2=C(c3cccc(N)c3)C(=O)NC2=O)c2ccccc21
- IC50 [1]: 1.8 nM
- IC50 [2]: 1900 nM

Compound: Cn1cc(C2=C(c3cccc(OCC(O)CO)c3)C(=O)NC2=O)c2cc(F)ccc21 (racemic)
- solubility [5]: 2.8 µg/mL (≈ 6.82 µM)
- IC50 [1]: 1.8 nM
- IC50 [2]: 2200 nM

Compound: Cn1cc(C2=C(c3cccc(NCC(O)CO)c3)C(=O)NC2=O)c2cc(F)ccc21 (racemic)
- Kd [6]: 310 nM
- Kd [7]: 1.5 nM
- Kd [8]: 40000 nM
- Kd [9]: 10 nM
- Kd [10]: 16 nM
- Kd (Aurora kinase B): 40000 nM
- Kd (Aurora kinase C): 23000 nM
- Kd [11]: 40000 nM
- Kd [12]: 5600 nM
- Kd [13]: 87 nM
- Kd [14]: 110 nM
- Kd [15]: 14000 nM
- solubility [5]: 104 µg/mL (≈ 254 µM)
- Kd [16]: 6700 nM
- Kd [17]: 110 nM
- Kd [18]: 40000 nM
- Kd [19]: 32 nM
- Kd [20]: 80 nM
- Kd [21]: 40000 nM
- Kd [22]: 41 nM
- Kd [23]: 6800 nM
- Activity (Rattus norvegicus [24]): Active
- Kd [25]: 40000 nM
- Kd [26]: 410 nM
- Activity (Rattus norvegicus [27]): Active
- Kd (Aurora kinase A): 40000 nM
- Kd [28]: 69 nM
- Kd [29]: 40000 nM
- Activity (Rattus norvegicus [30]): Active
- Kd [31]: 23000 nM
- Kd [32]: 150 nM
- Kd [33]: 40000 nM
- Kd [34]: 230 nM
- Kd [35]: 320 nM
- Activity (Rattus norvegicus [36]): Active
- IC50 [2]: 400 nM

Compound: Cn1cc(C2=C(c3cccc(NCC(O)CO)c3)C(=O)NC2=O)c2cc(Cl)ccc21 (racemic)
- AUC (Rattus norvegicus [37]): 100 ng·h/mL
- solubility [5]: 42 µg/mL (≈ 98.6 µM)
- Cmax (Rattus norvegicus [38]): 110 ng/mL
- IC50 [1]: 0.4 nM
- IC50 [2]: 260 nM
